Reference: ChEMBL document CHEMBL4024770, “Augmentation of Anticancer Drug Efficacy in Murine Hepatocellular Carcinoma Cells by a Peripherally Acting Competitive N-Methyl-d-aspartate (NMDA) Receptor Antagonist” (J Med Chem, 2017)

Experiments:
[1] = Displacement of [3H]-KA from KA receptor in Sprague-Dawley rat brain synaptosomes after 60 mins by scintillation counting method; type: subcellular
[2] = Displacement of [3H]-CGP-39653 from NMDA receptor in Sprague-Dawley rat brain synaptosomes after 60 mins by scintillation counting method; type: subcellular
[3] = molecular target: Glutamate receptor ionotropic, kainate 1 (Rattus norvegicus, UniProt P22756); test: Displacement of [3H]-SYM2081 from recombinant homomeric rat GluK1 (Q)1b receptor expressed in baculovirus infected Sf9 insect cell membranes by scintillation counting method
[4] = molecular target: Glutamate receptor ionotropic, kainate 2 (Rattus norvegicus, UniProt P42260); test: Displacement of [3H]-KA from recombinant homomeric rat GluK2 (V,C,R)a receptor expressed in baculovirus infected Sf9 insect cell membranes by scintillation counting method
[5] = molecular target: Glutamate NMDA receptor; Grin1/Grin2b (Rattus norvegicus, UniProt P35439+Q00960); test: Antagonist activity at recombinant rat GluN1a/GluN2B expressed in Xenopus laevis oocytes assessed as inhibition of glycine/glutamate-mediated current responses by two-electrode voltage clamp method; type: cell-based
Summary of the method: (§1)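 Xenopus oocytes were injected with rat GluN1 and GluN2A–D cRNA (1:2) and recorded 2–6 days later by TEVC at room temperature, −40 mV, in Ba2+-containing recording solution, pH 7.4. Currents were evoked by 100 μM glycine plus glutamate at 2–3× EC50: 10 μM for GluN2A, 3 μM for GluN2B and GluN2C, 1 μM for GluN2D. IC50 from Hill fits per oocyte; Ki estimated.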

[6] = molecular target: Ionotropic glutamate receptor NMDA 1/2D (Rattus norvegicus, UniProt P35439+Q62645); test: Antagonist activity at recombinant rat GluN1a/GluN2D expressed in Xenopus laevis oocytes assessed as inhibition of glycine/glutamate-mediated current responses by two-electrode voltage clamp method; type: cell-based; summary of the method: as §1
Plasma [7] = test: Cmax in mouse plasma at 10 mg/kg, ip administered as bolus dose by LC-MS/MS analysis; type: ADME, organism-based; parameters: dose 10 mg/kg, route intraperitoneal; conditions: in vivo
Summary of the method: (§2)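 Adult male mice (25 ± 5 g) given a single 10 mg/kg i.p. bolus, prepared as a 5.0 mM solution in 0.9% NaCl. Animals were decapitated at five time points between 10 and 240 min. Plasma was precipitated with acetonitrile containing internal standard. Brain and liver were homogenized in water (1:3) and precipitated the same way. Analysis by LC-MS/MS, with AUC0–240, Cmax, tmax, t½β and liver/plasma ratio derived from the concentration-time data.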

Plasma [8] = test: Tmax in mouse plasma at 10 mg/kg, ip administered as bolus dose by LC-MS/MS analysis; type: ADME, organism-based; conditions: in vivo; summary of the method: as §2
Liver [9] = test: AUC (0 to 240 mins) in mouse liver at 10 mg/kg, ip administered as bolus dose by LC-MS/MS analysis; type: ADME, organism-based; parameters: dose 10 mg/kg, time < 4 hr, route intraperitoneal; conditions: in vivo, 4 h; summary of the method: as §2
Liver [10] = test: Tmax in mouse liver at 10 mg/kg, ip administered as bolus dose by LC-MS/MS analysis; type: ADME, organism-based; conditions: in vivo; summary of the method: as §2
Mus musculus [11] = species: Mus musculus; test: Antagonist activity at NMDA receptor in Nras driven p53 deficient mouse HCC cell membranes assessed as LPS-stimulated PGE2 levels at 10 uM after 24 hrs by LC-MS/MS method (reference value: 162 +/- 7%); parameters: scale not given: the % may be the effect or the level left
Summary of the method: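 Mouse Nras-driven p53−/− HCC cells in DMEM with 2 mM L-glutamine, 10% heat-inactivated FBS and penicillin/streptomycin. Cells incubated 24 h with or without antagonist, either without LPS or with 2.5 μg/mL LPS in the growth medium. Cells washed three times with ice-cold HBSS and lysed in acetonitrile on ice. PGE₂ in lysates measured by LC-MS/MS (LLOQ 1 nM) and expressed as % of control; n=3.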

Brain = test: Cmax in mouse brain at 10 mg/kg, ip administered as bolus dose measured at 30 mins by LC-MS/MS analysis; type: ADME, organism-based; parameters: dose 10 mg/kg, route intraperitoneal; conditions: in vivo, 0.5 h; summary of the method: as §2
Mus musculus [12] = test: Toxicity in mouse assessed as behavioral changes at 10 mg/kg, ip administered as bolus dose; type: organism-based; conditions: in vivo
Mus musculus [13] = species: Mus musculus; test: Antagonist activity at NMDA receptor in Nras driven p53 deficient mouse HCC cell membranes assessed as Abcb1 protein expression levels at 10 uM by […] analysis relative to control; parameters: scale not given: the % may be the effect or the level left
Summary of the method: (§3)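 Mouse Nras-driven p53−/− HCC cells in DMEM with 10% FBS, exposed 48 h with or without 10 μM antagonist, washed, pelleted and snap-frozen. Crude membrane fraction isolated. 50 μg protein reduced, alkylated, precipitated, then Lys-C digested (3 h, rt) and trypsin digested (1:100, 37°C, 16 h). One unique peptide per transporter quantified by multiplexed SRM/MRM LC-MS/MS against stable isotope-labelled standards. Unpaired two-tailed t-test versus control, n=4.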

Mus musculus [14] = species: Mus musculus; test: Antagonist activity at NMDA receptor in Nras driven p53 deficient mouse HCC cell membranes assessed as Abcg2 protein expression levels at 10 uM by […] analysis relative to control; parameters: scale not given: the % may be the effect or the level left; summary of the method: as §3
Mus musculus [15] = species: Mus musculus; test: Antagonist activity at NMDA receptor in Nras driven p53 deficient mouse HCC cell membranes assessed as Slc2a1 protein expression levels at 10 uM by […] analysis relative to control; parameters: scale not given: the % may be the effect or the level left; summary of the method: as §3
Mus musculus [16] = species: Mus musculus; test: (§4) Antagonist activity at NMDA receptor in Nras driven p53 deficient mouse HCC cell membranes assessed as decrease in Abcb1 protein expression levels by measuring [3H]-digoxin accumulation at 10 uM preincubated for 24 hrs followed by compound wash out and addition of [3H]-digoxin measured after 30 mins by scintillation counting method relative to control; parameters: scale not given: the % may be the effect or the level left
Summary of the method: (§5)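 Nras p53−/− HCC cells (1 × 10⁵/well) were pretreated 24 h with or without 10 μM. They were then washed 3× in warm HBSS (choline chloride, pH 7.4) and incubated at 37 °C with probe in HBSS. Incubation was 30 min for [3H]-digoxin, 20 μM fluorescein or 10 μM sorafenib, and 5 min for [14C]-L-leucine or [14C]-D-glucose. Cells were washed ice-cold and lysed in 0.1 M NaOH. Read-out was scintillation, fluorescence or LC-MS/MS, normalized to protein.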

Mus musculus [17] = species: Mus musculus; test: as §4, with “Abcc1 to 5” for “Abcb1”, “fluorescein” for “[3H]-digoxin”, “fluorescence assay” for “scintillation counting method”; parameters: scale not given: the % may be the effect or the level left; summary of the method: as §5
Mus musculus [18] = species: Mus musculus; test: as §4, with “Slc2a1” for “Abcb1”, “[14C]-D-glucose” for “[3H]-digoxin”, “5” for “30”; parameters: scale not given: the % may be the effect or the level left; summary of the method: as §5
Mus musculus [19] = species: Mus musculus; test: Antagonist activity at NMDA receptor in Nras driven p53 deficient mouse HCC cell membranes assessed as potentiation of 2.5 uM sorafenib-mediated antiproliferative activity by measuring cell viability at 100 uM after 72 hrs by resazurin assay (reference value: […] +/- […]%)
Mus musculus [20] = species: Mus musculus; test: Antagonist activity at NMDA receptor in Nras driven p53 deficient mouse HCC cell membranes assessed as potentiation of 5 uM sorafenib-mediated antiproliferative activity by measuring cell viability at 100 uM after 72 hrs by resazurin assay (reference value: […] +/- […]%)

Sequence of Glutamate NMDA receptor; Grin1/Grin2b (Q00960 whole entry, other chains not shown): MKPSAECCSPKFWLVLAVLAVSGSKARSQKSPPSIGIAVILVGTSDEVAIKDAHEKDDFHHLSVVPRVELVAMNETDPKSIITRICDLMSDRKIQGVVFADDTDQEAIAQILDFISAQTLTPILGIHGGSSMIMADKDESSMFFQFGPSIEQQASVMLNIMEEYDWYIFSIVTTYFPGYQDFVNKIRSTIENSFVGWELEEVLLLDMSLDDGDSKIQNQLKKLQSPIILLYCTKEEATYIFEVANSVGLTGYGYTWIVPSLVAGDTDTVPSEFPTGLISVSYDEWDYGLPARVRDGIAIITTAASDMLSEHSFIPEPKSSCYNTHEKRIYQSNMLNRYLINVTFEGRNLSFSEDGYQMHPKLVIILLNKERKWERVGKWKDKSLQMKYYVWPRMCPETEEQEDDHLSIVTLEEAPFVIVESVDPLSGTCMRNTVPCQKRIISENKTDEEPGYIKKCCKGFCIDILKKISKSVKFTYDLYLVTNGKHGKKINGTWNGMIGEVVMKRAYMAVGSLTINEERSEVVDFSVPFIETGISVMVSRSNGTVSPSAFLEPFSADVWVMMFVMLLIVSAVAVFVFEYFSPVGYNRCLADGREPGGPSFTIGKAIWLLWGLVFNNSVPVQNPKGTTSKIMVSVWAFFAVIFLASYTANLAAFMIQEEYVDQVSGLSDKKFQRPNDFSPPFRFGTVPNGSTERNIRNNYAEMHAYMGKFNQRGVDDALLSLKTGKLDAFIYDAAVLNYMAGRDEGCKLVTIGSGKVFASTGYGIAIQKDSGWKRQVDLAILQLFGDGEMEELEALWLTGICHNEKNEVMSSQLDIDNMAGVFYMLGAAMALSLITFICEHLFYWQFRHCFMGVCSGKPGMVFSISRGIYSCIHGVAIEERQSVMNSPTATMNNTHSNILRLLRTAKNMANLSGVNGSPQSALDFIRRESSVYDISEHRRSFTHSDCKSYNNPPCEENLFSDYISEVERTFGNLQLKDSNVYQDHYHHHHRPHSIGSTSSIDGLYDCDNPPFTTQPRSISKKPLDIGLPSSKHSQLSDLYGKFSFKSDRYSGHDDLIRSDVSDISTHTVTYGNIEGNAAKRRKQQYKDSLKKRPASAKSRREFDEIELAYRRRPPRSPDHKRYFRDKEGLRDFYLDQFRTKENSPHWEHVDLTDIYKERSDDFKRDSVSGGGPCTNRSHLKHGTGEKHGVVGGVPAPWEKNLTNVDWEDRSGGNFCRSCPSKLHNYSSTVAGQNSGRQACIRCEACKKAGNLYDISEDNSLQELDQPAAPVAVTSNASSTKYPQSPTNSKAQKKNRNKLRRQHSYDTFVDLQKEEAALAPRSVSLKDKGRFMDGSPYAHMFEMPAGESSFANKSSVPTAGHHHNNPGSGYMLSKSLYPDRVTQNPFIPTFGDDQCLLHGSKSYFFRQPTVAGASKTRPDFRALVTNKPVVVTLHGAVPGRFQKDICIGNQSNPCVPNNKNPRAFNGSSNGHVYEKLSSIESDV
Sequence of Ionotropic glutamate receptor NMDA 1/2D (Q62645 whole entry, other chains not shown): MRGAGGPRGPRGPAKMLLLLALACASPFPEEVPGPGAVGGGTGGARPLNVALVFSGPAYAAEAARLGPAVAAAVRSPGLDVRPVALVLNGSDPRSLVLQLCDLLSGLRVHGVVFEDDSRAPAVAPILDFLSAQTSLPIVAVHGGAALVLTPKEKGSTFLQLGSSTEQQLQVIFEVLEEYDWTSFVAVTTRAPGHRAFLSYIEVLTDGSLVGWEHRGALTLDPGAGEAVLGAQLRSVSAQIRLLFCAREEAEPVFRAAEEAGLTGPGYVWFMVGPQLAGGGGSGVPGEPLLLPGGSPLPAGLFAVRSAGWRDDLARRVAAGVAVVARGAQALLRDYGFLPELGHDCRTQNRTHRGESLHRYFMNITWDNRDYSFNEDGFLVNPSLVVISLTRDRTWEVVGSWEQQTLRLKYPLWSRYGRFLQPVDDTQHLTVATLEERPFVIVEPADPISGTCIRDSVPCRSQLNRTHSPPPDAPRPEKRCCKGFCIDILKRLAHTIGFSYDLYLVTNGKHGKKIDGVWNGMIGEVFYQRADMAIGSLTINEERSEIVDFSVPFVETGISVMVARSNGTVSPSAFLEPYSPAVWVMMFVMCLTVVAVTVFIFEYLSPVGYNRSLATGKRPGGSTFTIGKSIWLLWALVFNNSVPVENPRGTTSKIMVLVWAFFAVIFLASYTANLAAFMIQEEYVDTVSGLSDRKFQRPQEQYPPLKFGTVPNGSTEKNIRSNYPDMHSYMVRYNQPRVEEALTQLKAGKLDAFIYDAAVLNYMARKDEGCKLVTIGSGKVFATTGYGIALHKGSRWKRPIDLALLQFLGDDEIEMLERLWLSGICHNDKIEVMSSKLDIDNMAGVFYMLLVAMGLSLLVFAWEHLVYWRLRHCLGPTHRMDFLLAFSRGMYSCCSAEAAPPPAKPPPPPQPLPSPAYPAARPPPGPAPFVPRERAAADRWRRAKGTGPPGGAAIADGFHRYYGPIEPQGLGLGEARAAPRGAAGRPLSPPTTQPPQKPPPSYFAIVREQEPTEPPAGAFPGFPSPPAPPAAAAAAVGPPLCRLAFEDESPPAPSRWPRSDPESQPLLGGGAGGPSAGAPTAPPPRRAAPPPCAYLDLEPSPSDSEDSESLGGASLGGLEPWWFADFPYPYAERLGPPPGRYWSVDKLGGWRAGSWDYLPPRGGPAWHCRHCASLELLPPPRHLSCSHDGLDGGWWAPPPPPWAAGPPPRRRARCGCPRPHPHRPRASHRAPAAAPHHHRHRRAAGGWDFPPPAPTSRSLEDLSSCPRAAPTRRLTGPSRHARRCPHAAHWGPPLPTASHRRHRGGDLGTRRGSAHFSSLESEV
Sequence of Glutamate receptor ionotropic, kainate 1 (P22756 whole entry): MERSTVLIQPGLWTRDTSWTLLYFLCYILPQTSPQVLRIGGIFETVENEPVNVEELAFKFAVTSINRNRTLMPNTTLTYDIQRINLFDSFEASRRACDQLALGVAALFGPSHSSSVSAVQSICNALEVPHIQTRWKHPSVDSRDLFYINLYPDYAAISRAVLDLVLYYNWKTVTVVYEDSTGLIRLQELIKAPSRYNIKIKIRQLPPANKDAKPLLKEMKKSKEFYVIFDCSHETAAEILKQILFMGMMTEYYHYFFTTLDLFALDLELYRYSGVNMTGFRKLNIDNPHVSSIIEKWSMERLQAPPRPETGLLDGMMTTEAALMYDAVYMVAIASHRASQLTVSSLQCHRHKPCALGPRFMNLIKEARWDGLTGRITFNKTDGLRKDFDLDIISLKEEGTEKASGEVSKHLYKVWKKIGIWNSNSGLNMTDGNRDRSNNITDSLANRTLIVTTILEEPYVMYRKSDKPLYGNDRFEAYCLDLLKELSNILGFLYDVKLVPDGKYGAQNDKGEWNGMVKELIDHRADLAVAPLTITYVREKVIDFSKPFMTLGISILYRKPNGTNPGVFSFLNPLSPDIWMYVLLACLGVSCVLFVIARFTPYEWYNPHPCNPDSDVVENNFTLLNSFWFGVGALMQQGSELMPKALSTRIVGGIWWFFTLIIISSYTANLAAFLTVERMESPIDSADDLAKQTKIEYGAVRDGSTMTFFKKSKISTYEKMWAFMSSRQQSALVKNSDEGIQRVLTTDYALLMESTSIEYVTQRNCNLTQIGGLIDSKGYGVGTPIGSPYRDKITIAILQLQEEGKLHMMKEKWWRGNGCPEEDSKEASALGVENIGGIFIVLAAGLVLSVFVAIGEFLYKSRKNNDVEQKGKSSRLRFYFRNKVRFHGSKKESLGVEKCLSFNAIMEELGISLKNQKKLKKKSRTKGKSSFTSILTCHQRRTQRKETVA
Sequence of Glutamate receptor ionotropic, kainate 2 (P42260 whole entry): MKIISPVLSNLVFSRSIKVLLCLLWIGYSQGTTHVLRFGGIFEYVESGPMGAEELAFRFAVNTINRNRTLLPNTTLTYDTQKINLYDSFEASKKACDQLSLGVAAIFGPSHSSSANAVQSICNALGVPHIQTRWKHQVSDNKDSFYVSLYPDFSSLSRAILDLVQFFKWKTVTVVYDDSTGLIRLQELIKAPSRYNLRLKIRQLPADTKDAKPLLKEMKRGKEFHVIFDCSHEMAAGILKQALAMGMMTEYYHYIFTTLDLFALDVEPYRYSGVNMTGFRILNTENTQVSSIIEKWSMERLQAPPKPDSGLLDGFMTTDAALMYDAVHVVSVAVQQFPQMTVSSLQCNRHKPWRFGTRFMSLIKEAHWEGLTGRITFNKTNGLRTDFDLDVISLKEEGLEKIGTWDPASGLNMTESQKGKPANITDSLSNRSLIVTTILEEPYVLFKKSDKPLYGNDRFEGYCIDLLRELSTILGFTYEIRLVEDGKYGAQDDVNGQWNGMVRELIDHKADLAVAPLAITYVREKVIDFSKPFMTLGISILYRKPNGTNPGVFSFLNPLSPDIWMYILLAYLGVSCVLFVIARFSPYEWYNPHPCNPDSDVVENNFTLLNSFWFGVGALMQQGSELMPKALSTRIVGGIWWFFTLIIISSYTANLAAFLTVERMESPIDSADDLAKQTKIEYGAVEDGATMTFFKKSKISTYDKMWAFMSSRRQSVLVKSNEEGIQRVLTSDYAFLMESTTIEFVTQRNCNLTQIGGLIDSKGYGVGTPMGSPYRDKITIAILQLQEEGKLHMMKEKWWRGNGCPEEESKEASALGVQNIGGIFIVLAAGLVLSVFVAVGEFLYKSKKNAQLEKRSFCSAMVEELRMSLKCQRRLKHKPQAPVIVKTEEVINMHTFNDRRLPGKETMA

Cl.O=C(O)c1cc([C@H]2CCN[C@@H]2C(=O)O)ccc1Cl
IC50 [1]: > 100 µM
Ki [2]: 630 nM
pKi [2]: 6.22
Ki [3]: 154 µM
Ki [4]: > 100 µM
IC50 [5]: 29 µM
Ki [5]: 10 µM
IC50 [6]: 170 µM
Ki [6]: 41 µM
Cmax (Plasma [7]): 43.4 nmol/g
Tmax (Plasma [8]): 15 min
AUC (Liver [9]): 575 nmol·min/g
Tmax (Liver [10]): 30 min
Activity (Mus musculus [11]): 127%
Cmax (Brain): 0.3 nmol/g
Activity (Mus musculus [12]): Non-Toxic
Activity (Mus musculus [13]): 39%
Activity (Mus musculus [14]): 34%
Activity (Mus musculus [15]): 42%
Activity (Mus musculus [16]): 149%
Activity (Mus musculus [17]): 201%
Activity (Mus musculus [18]): 84%
Activity (Mus musculus [19]): 30%
Activity (Mus musculus [20]): 35%
